Key:
[1] = biological target: T1, Lysophosphatidic acid receptor 2 (Homo sapiens, UniProt Q9HBW0); assay: Antagonist activity at LPA2 expressed in RH7777 cells with Gi4-protein and aequorin by calcium mobilization assay; format: functional, cell-based
Method in brief: (§1)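 Rat hepatoma RH7777 cells transiently transfected with aequorin, chimeric Gi4-protein and the LPA receptor subtype (LPA1, LPA2 or LPA3). Inhibition of LPA-induced receptor activation read as Ca2+ flux by flash luminescence in 384-well format; IC50 in μM, n = 2.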

[2] = biological target: Lysophosphatidic acid receptor 1 (Homo sapiens, UniProt Q92633); assay: Antagonist activity at LPA1 expressed in RH7777 cells with Gi4-protein and aequorin by calcium mobilization assay; format: functional, cell-based; method in brief: as §1
Sequence of Lysophosphatidic acid receptor 1 (Q92633 whole entry): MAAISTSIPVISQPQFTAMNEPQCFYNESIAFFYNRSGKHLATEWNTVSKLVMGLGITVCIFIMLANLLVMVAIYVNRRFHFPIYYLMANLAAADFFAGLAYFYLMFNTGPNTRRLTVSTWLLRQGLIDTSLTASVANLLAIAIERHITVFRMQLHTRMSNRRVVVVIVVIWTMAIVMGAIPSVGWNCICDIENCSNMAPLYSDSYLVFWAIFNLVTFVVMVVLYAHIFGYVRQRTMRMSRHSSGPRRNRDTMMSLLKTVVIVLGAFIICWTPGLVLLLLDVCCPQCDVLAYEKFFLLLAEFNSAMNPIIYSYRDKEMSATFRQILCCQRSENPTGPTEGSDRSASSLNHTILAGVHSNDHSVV

[3] = biological target: T2, Lysophosphatidic acid receptor 3 (Homo sapiens, UniProt Q9UBY5); assay: Antagonist activity at LPA3 expressed in RH7777 cells with Gi4-protein and aequorin by calcium mobilization assay; format: functional, cell-based; method in brief: as §1
T2 sequence (Q9UBY5 whole entry): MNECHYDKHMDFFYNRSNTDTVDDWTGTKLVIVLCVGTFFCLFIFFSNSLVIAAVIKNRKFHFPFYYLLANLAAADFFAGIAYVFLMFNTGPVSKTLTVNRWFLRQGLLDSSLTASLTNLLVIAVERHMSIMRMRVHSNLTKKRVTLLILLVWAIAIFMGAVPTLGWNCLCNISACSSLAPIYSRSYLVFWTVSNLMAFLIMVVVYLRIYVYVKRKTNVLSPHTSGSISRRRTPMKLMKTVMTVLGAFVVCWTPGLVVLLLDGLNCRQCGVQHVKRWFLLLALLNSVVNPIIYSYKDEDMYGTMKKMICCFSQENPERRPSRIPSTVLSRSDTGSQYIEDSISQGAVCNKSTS

[4] = biological target: T1, Lysophosphatidic acid receptor 2; assay: Antagonist activity at LPA2 assessed as inhibition of LPA-induced Ca2+ flux; format: functional; method in brief: as §1
[5] = biological target: T1, Lysophosphatidic acid receptor 2; assay: Inhibition of LPA2-mediated Erk activation in human HCT116 assessed as inhibition of LPA-induced erk phosphorylation
Method in brief: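 HCT-116 cells at 90% confluence serum-starved 2 h, preincubated with compound at various concentrations 1 h at 37 °C, then stimulated with LPA 3 μM (HGF 30 ng/ml as counter-stimulus) for 12 min at 37 °C. Cells fixed, permeabilized, blocked 2 h; in-cell Western detection of p-Erk and total Erk simultaneously, p-Erk normalized to total Erk per well.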

HCT-116 = assay: Inhibition of LPA-induced proliferation of human HCT116 cells after 24 hrs; format: functional, cell-based
Method in brief: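 HCT-116 cells at 5000 cells/well in serum-free DMEM with 0.11% BSA. Test compound added at various concentrations, then LPA at a final 3 μM (HGF at a final 30 ng/ml as comparison stimulus). After 24 h incubation, viable cells measured by CellTiter-Glo luminescence.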

T1 sequence (Q9HBW0 whole entry): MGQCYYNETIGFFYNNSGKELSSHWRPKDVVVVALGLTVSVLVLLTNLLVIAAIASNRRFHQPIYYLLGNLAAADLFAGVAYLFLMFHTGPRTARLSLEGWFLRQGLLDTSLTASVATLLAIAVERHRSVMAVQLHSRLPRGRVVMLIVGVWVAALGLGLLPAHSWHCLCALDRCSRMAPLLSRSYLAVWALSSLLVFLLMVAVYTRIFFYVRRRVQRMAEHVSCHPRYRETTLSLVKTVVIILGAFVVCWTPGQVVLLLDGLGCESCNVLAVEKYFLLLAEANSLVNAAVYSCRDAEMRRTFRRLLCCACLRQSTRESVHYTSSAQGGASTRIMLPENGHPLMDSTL

Question: How did the IC50 [1] turn out when `COc1ccccc1N1CCN(C[C@H](C)Nc2nc(C(F)(F)F)nc3ccccc23)CC1` was run?
Answer: 1300 nM

Question: How did the IC50 [1] turn out when `Cc1csc2c(N[C@@H](C)CN3CCN(S(=O)(=O)Cc4ccccc4)CC3)ncnc12` was run?
Answer: 1860 nM

Question: `CCCCS(=O)(=O)N1CCN(C[C@H](C)Nc2ncnc3c(C)csc23)CC1` was tested. Which IC50 [1] did it give?
Answer: 6610 nM

Question: With `COc1cc(OC)cc(C(=O)N(CCCc2ccccc2)Cc2ccc(Oc3ccccc3C(=O)O)cc2)c1` as the compound, how does the IC50 [1] read?
Answer: > 50000 nM

Question: And the IC50 [2]?
Answer: > 50000 nM

Question: What about the IC50 [3] of the same compound?
Answer: 40 nM

Question: How did the IC50 [1] turn out when `Cc1ccccc1S(=O)(=O)N1CCN(C[C@H](C)Nc2ncnc3c(C)csc23)CC1` was run?
Answer: 730 nM

Question: With `Cc1ccccc1N1CCN(C[C@H](C)Nc2nc(C(F)(F)F)nc3ccccc23)CC1` as the compound, how does the IC50 [1] read?
Answer: 730 nM

Question: How did the IC50 [1] turn out when `Cc1noc(-c2ccccc2)c1NC(=O)OC(C)c1ccccc1` (stereo not drawn) was run?
Answer: > 50000 nM

Question: What about the IC50 [2] of the same compound?
Answer: 50 nM

Question: And the IC50 [3]?
Answer: 12000 nM

Question: For `COc1ccccc1N1CCN(C[C@H](C)Nc2nc(C3CC3)nc3ccccc23)CC1`, which IC50 [1] is on record?
Answer: 3200 nM

Question: For `Cc1cccc(S(=O)(=O)N2CCN(C[C@H](C)Nc3ncnc4c(C)csc34)CC2)c1`, which IC50 [1] is on record?
Answer: 310 nM

Question: `COc1ccccc1N1CCN(CC(C)(C)Nc2nc(C(F)(F)F)nc3ccccc23)CC1` was tested. Which IC50 [1] did it give?
Answer: > 30000 nM

Question: For `CC(CN1CCN(c2ccc(F)cc2)CC1)Nc1nc(C2CC2)nc2ccccc12` (stereo not drawn), which IC50 [4] is on record?
Answer: 1700 nM

Question: Which IC50 [1] does the source give for `COc1ccccc1N1CCN(C[C@@H](C)Nc2nc(C(F)(F)F)nc3ccccc23)CC1` here?
Answer: > 30000 nM

Question: Which IC50 [1] does the source give for `Cc1csc2c(N[C@@H](C)CN3CCN(S(=O)(=O)c4ccc(Cl)c(Cl)c4)CC3)ncnc12` here?
Answer: 17 nM

Question: And the IC50 [2]?
Answer: > 50000 nM

Question: And the Activity [5]?
Answer: Dose-dependent effect

Question: And the Activity (HCT-116)?
Answer: Dose-dependent effect

Question: What about the IC50 [3] of the same compound?
Answer: > 50000 nM

Question: How did the IC50 [1] turn out when `Cc1ccccc1N1CCN(C[C@H](C)Nc2ncnc3c(C)csc23)CC1` was run?
Answer: 260 nM

Question: And the IC50 [2]?
Answer: > 50000 nM

Question: What about the IC50 [3] of the same compound?
Answer: > 50000 nM

Question: How did the IC50 [1] turn out when `Cc1ccc(S(=O)(=O)N2CCN(C[C@H](C)Nc3ncnc4c(C)csc34)CC2)cc1` was run?
Answer: 170 nM

Question: `Cc1csc2c(N[C@@H](C)CN3CCN(S(=O)(=O)c4cccc(Cl)c4)CC3)ncnc12` was tested. Which IC50 [1] did it give?
Answer: 35 nM

Question: How did the IC50 [1] turn out when `COc1ccccc1N1CCN(CCNc2nc(C(F)(F)F)nc3ccccc23)CC1` was run?
Answer: > 30000 nM

Question: How did the IC50 [1] turn out when `CC[C@@H](CN1CCN(c2ccccc2OC)CC1)Nc1nc(C(F)(F)F)nc2ccccc12` was run?
Answer: > 30000 nM
